Active and inactive are the calls of the source. No cut-off for these calls is given here.
Tests used:
MCF7 [1] = assay: Growth inhibition of human MCF7 cells after 48 hrs by sulforhodamine B assay; assay type: functional; conditions: for GI50: MCF7, 48 h
Method in brief: (§1)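 NCI-style sulforhodamine B assay. HT-29 (5×10³), M21 or MCF-7 (3.5×10³) cells were grown 24 h, then given DMSO-solubilized drug at 100 to 0.7 µM final (DMSO <0.5%) for 48 h. Fixed in cold 10% TCA, stained with 0.1% SRB, read at 585 nm after subtracting a day-0 plate. Inhibition is relative to DMSO controls; GI50 from at least triplicate runs.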

HT-29 = assay: Growth inhibition of human HT29 cells after 48 hrs by sulforhodamine B assay; assay type: functional; conditions: for GI50: HT-29, 48 h; method in brief: as §1
M21 [2] = assay: Inhibition of nuclear translocation of thioredoxin 1 in human M21 cells at 50 uM after 18 hrs by immunocytochemistry; assay type: functional, cell-based
Method in brief: (§2)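 M21 cells seeded on fibronectin-coated coverslips, held 18 h at 37 °C, then treated with compounds (5–50 µM; reference agents 0.1–40 µM) or 0.1% DMSO. Fixed in 3.7% formaldehyde, permeabilized with 0.1% saponin, and blocked in 3% BSA. Stained 1 h at 37 °C with anti-thioredoxin-1 monoclonal (1/200), then with Alexa-488 anti-mouse IgG plus DAPI for nuclei.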

M21 [3] = assay: Inhibition of nuclear translocation of thioredoxin 1 in human M21 cells at 25 uM after 18 hrs by immunocytochemistry; assay type: functional, cell-based; method in brief: as §2
M21 [4] = assay: Growth inhibition of human M21 cells after 48 hrs by sulforhodamine B assay; assay type: functional; conditions: for GI50: M21, 48 h; method in brief: as §1
MCF7 [5] = assay: Cell cycle arrest in human MCF7 cells assessed as […] phase accumulation at 2 times GI50 after 24 hrs by flow cytometry; assay type: functional
MCF7 [6] = assay: Cell cycle arrest in human MCF7 cells assessed as G2/M phase accumulation at 2 times GI50 after 24 hrs by flow cytometry; assay type: functional
MCF7 [7] = assay: Cell cycle arrest in human MCF7 cells assessed as S phase accumulation at 2 times GI50 after 24 hrs by flow cytometry; assay type: functional
MCF7 [8] = assay: Cell cycle arrest in human MCF7 cells assessed as S phase accumulation at 2 times GI50 after 24 hrs by flow cytometry
MCF7 [9] = assay: Cell cycle arrest in human MCF7 cells assessed as G0/G1 phase accumulation at 2 times GI50 after 24 hrs by flow cytometry
MCF7 [10] = assay: Cell cycle arrest in human MCF7 cells assessed as G2/M phase accumulation at 2 times GI50 after 24 hrs by flow cytometry
M21 [11] = assay: Inhibition of nuclear translocation of thioredoxin 1 in human M21 cells at 5 uM after 18 hrs by immunocytochemistry; assay type: functional, cell-based; method in brief: as §2

| SMILES | GI50 (MCF7 [1]) | GI50 (HT-29) | Activity (M21 [2]) | GI50 (M21 [4]) | Activity (MCF7 [8]) | Activity (MCF7 [9]) | Activity (MCF7 [10]) | Activity (M21 [11]) | further results |
| --- | --- | --- | --- | --- | --- | --- | --- | --- | --- |
| CCNC(=O)Nc1ccc(C2CCCCC2)cc1 | – | – | – | – | – | – | – | – | Activity (MCF7 [1]): inactive; Activity (HT-29): inactive; Activity (M21 [4]): inactive |
| O=C(NCCCl)Nc1ccc(OC2CCCCC2)cc1 | – | – | Active | – | – | – | – | – | Activity (MCF7 [5]): 57%; Activity (MCF7 [6]): 14%; Activity (MCF7 [7]): 29% |
| O=C(NCCCl)NC1c2ccccc2-c2ccccc21 | – | – | Active | – | – | – | – | – | – |
| c1cc(C2CCCCC2)ccc1NC1=NCCO1 | 17.5 µM | 12.8 µM | Active | 17.8 µM | 16% | 73% | 11% | – | – |
| O=C(NCCCl)Nc1cccc(OC2CCCCCC2)c1 | – | – | Active | – | – | – | – | – | Activity (MCF7 [5]): 72%; Activity (MCF7 [6]): 6%; Activity (MCF7 [7]): 22% |
| c1cc(OC2CCCC2)ccc1NC1=NCCO1 | 23.1 µM | 16.1 µM | Active | 21.1 µM | 23% | 70% | 7% | – | – |
| Cc1ccc(NC(=O)NCCCl)cc1 | – | – | Active | – | – | – | – | – | – |
| O=C(NCCCl)Nc1cccc(OC2CCCC2)c1 | – | – | Active | – | – | – | – | – | Activity (MCF7 [5]): 64%; Activity (MCF7 [6]): 12%; Activity (MCF7 [7]): 24% |
| O=C(CCl)NC(=O)Nc1ccc2c(c1)CCC2 | – | – | – | – | – | – | – | Active | – |
| CC(C)(C)c1ccc(NC2=NCCO2)cc1 | – | – | – | – | 11% | 15% | 74% | inactive | – |
| c1cc(NC2=NCCO2)cc(OC2CCCC2)c1 | 62.1 µM | 52.2 µM | Active | 76.9 µM | 17% | 77% | 6% | – | – |
| CCNC(=O)Nc1ccc(OC2CCCCC2)cc1 | – | – | – | – | – | – | – | – | Activity (MCF7 [1]): inactive; Activity (HT-29): inactive; Activity (M21 [4]): inactive |
| O=C(NCCCl)Nc1cccc(Oc2ccccc2)c1 | – | – | inactive | – | – | – | – | – | – |
| Cc1ccc(NC(=O)NC(=O)CCl)cc1C | – | – | – | – | – | – | – | inactive | – |
| CCNC(=O)Nc1cccc(OC2CCCCCC2)c1 | – | – | – | – | – | – | – | – | Activity (MCF7 [1]): inactive; Activity (HT-29): inactive; Activity (M21 [4]): inactive |
| c1cc2c(cc1NC1=NCCO1)CCC2 | – | – | Active | – | – | – | – | – | Activity (M21 [3]): Active |
| O=C(CCl)NC(=O)NC1c2ccccc2-c2ccccc21 | – | – | – | – | – | – | – | inactive | – |
| CCNC(=O)Nc1ccc2c(c1)CCC2 | – | – | – | – | – | – | – | – | Activity (MCF7 [1]): inactive; Activity (HT-29): inactive; Activity (M21 [4]): inactive |
| CC(C)(C)c1ccc(NC(=O)NC(=O)CCl)cc1 | – | – | – | – | 20% | 61% | 19% | Active | – |
| Cc1ccc(NC(=O)NC(=O)CCl)cc1 | – | – | – | – | – | – | – | Active | – |
| c1ccc2c(c1)-c1ccccc1C2NC1=NCCO1 | – | – | Active | – | – | – | – | – | – |
| Ic1ccc(NC2=NCCO2)cc1 | – | – | – | – | 10% | 14% | 76% | Active | – |
| c1ccc2cc(NC3=NCCO3)ccc2c1 | 4.5 µM | 2 µM | Active | 3.5 µM | – | – | – | Active | – |
| O=C(NCCCl)Nc1ccc2c(c1)CCC2 | – | – | – | – | – | – | – | – | Activity (M21 [3]): Active |
| Cc1ccc(NC2=NCCO2)cc1 | – | – | inactive | – | – | – | – | – | – |
| O=C(CCl)NC(=O)Nc1ccc(I)cc1 | – | – | – | – | 22% | 68% | 10% | Active | – |

The next lines start with results.

| GI50 (MCF7 [1]) | GI50 (HT-29) | SMILES | Activity (M21 [2]) | GI50 (M21 [4]) | Activity (MCF7 [8]) | Activity (MCF7 [9]) | Activity (MCF7 [10]) | Activity (M21 [11]) | further results |
| --- | --- | --- | --- | --- | --- | --- | --- | --- | --- |
| 11.1 µM | 10.3 µM | c1ccc(COc2ccc(NC3=NCCO3)cc2)cc1 | Active | 15.9 µM | – | – | – | – | Activity (M21 [3]): Active |
| 14.8 µM | 6.9 µM | c1cc(NC2=NCCO2)cc(OC2CCCCCC2)c1 | Active | 14.4 µM | 28% | 48% | 24% | – | Activity (M21 [3]): Active |
| 26.8 µM | 16.6 µM | c1cc(OC2CCCCCC2)ccc1NC1=NCCO1 | Active | 27.1 µM | 14% | 82% | 4% | – | – |
| 6.2 µM | 3.1 µM | O=C(CCl)NC(=O)Nc1cccc(OC2CCCC2)c1 | – | 3.5 µM | 34% | 53% | 13% | Active | – |
| 7.6 µM | 4.9 µM | O=C(CCl)NC(=O)Nc1ccc2ccccc2c1 | – | 3.7 µM | – | – | – | inactive | – |
| 1.5 µM | 2.3 µM | O=C(CCl)NC(=O)Nc1ccc(C2CCCCC2)cc1 | – | 0.9 µM | 51% | 25% | 24% | Active | – |
| 4.2 µM | 3.6 µM | O=C(CCl)NC(=O)Nc1ccc(Oc2ccccc2)cc1 | – | 4.2 µM | – | – | – | inactive | – |
| 6.2 µM | 6.5 µM | O=C(CCl)NC(=O)Nc1cccc(OCc2ccccc2)c1 | – | 4.5 µM | – | – | – | inactive | – |
| 8.1 µM | 5.2 µM | O=C(CCl)NC(=O)Nc1cccc(Oc2ccccc2)c1 | – | 5.3 µM | – | – | – | Active | – |
| 4.7 µM | 3.1 µM | O=C(CCl)NC(=O)Nc1ccc(OC2CCCCC2)cc1 | – | 5 µM | 20% | 70% | 10% | Active | – |
| 42 µM | 8.3 µM | O=C(NCCCl)Nc1ccc(-c2ccccc2)cc1 | Active | 14.5 µM | – | – | – | – | Activity (M21 [3]): Active |
| 3.5 µM | 2 µM | c1ccc(Oc2ccc(NC3=NCCO3)cc2)cc1 | inactive | 3.1 µM | – | – | – | inactive | – |
| 3.9 µM | 2.3 µM | O=C(CCl)NC(=O)Nc1ccc(-c2ccccc2)cc1 | – | 1.4 µM | – | – | – | Active | – |
| 24.1 µM | 53.4 µM | C1COC(NC2C3CC4CC(C3)CC2C4)=N1 (stereo not given) | Active | 60.7 µM | – | – | – | – | – |
| 6.3 µM | 3.8 µM | O=C(CCl)NC(=O)Nc1cccc(OC2CCCCC2)c1 | – | 2.7 µM | 20% | 73% | 7% | Active | – |
| 11.3 µM | 50.6 µM | O=C(NCCCl)NC1C2CC3CC(C2)CC1C3 (stereo not given) | inactive | – | – | – | – | – | Activity (M21 [4]): inactive |
| 4.6 µM | 2.6 µM | O=C(CCl)NC(=O)Nc1ccc(OCc2ccccc2)cc1 | – | 5.1 µM | – | – | – | inactive | – |
| 19.1 µM | 12.6 µM | c1cc(OC2CCCCC2)ccc1NC1=NCCO1 | Active | 20.8 µM | 13% | 82% | 5% | – | – |
| 3.6 µM | 2.3 µM | O=C(CCl)NC(=O)Nc1ccc(OC2CCCCCC2)cc1 | – | 5 µM | 30% | 59% | 11% | Active | – |
| 7.2 µM | 6.9 µM | O=C(CCl)NC(=O)Nc1cccc(OC2CCCCCC2)c1 | – | 4.2 µM | 31% | 58% | 11% | Active | – |
| 79.7 µM | 37.5 µM | O=C(NCCCl)Nc1ccc(OCc2ccccc2)cc1 | inactive | – | – | – | – | – | Activity (M21 [4]): inactive |
| 10.6 µM | 5.8 µM | c1ccc(-c2ccc(NC3=NCCO3)cc2)cc1 | Active | 8.8 µM | – | – | – | – | Activity (M21 [3]): Active |
| 2.6 µM | 0.8 µM | c1ccc(COc2cccc(NC3=NCCO3)c2)cc1 | – | 1.5 µM | – | – | – | inactive | – |
| 12.2 µM | 5.5 µM | c1ccc(Oc2cccc(NC3=NCCO3)c2)cc1 | inactive | 9.6 µM | – | – | – | – | Activity (M21 [3]): inactive |
| 6.2 µM | 5.1 µM | O=C(CCl)NC(=O)NC1C2CC3CC(C2)CC1C3 (stereo not given) | – | 3.2 µM | – | – | – | – | – |
| 15.9 µM | 4.4 µM | c1cc(NC2=NCCO2)cc(OC2CCCCC2)c1 | Active | 12 µM | 19% | 43% | 38% | – | Activity (M21 [3]): Active |
| 3.9 µM | 3.1 µM | O=C(CCl)NC(=O)Nc1ccc(OC2CCCC2)cc1 | – | 2.9 µM | 33% | 58% | 9% | Active | – |

Reference: ChEMBL document CHEMBL1155784, “Aromatic 2-chloroethyl urea derivatives and bioisosteres. Part 2: Cytocidal activity and effects on the nuclear translocation of thioredoxin-1, and the cell cycle progression” (2008)
